Measurements reported in article PMC5558211 (Journal of medicinal chemistry, 2017).
Entries after “also recorded” stand apart in the source; their conditions may differ.

Assays:
5FW-Brd4(1) = 5FW-Brd4(1) (Homo sapiens, UniProt O60885); assay: PrOF NMR titration; type: binding
Method in brief: (§1)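 19F NMR at 500 MHz with cryoprobe, 40–50 μM 5FW-labelled bromodomain in 50 mM Tris, 100 mM NaCl, pH 7.4, 5% D2O (BrdT samples also 3 mM DTT). Used 90° flip angle, 0.7 s relaxation delay, 0.1 s acquisition and 500 transients, referenced to TFA at −76.55 ppm. Ligand was titrated from concentrated DMSO stocks, keeping DMSO below 1%. Kd came from a one-site fit accounting for ligand depletion.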

c-Myc = assay: Western blot of c-Myc levels; type: cell-based; conditions: MM1.S cells, 6 h
Method in brief: (§2)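 MM1.S cells were grown in RPMI-1640 with 10% FBS at 37 °C, 5% CO2, seeded at 1 × 10^6 per well and exposed to increasing inhibitor concentrations for 6 h. Cells were pelleted (300 g, 5 min) and lysed at 4 °C with protease/phosphatase inhibitors plus 5 mM EDTA. Protein was quantified, run on 10 or 12.5% SDS-PAGE, transferred and probed with c-MYC or p21Cip1 antibodies, with chemiluminescent detection.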

p21Cip1 = assay: Western blot of p21Cip1 levels; type: cell-based; conditions: MM1.S cells, 6 h
Method in brief: as §2

BrdT(1) = BrdT(1) (Homo sapiens, UniProt Q58F21); assay: Fluorescence anisotropy competition assay with BI-BODIPY tracer; type: binding
Brd4(1) [1] = molecular target: T1, Brd4(1) (Homo sapiens, UniProt O60885); assay: as above; type: binding
Brd4(1) [2] = molecular target: T1, Brd4(1); assay: AlphaScreen competition against biotinylated compound 2; type: binding; conditions: for Hill slope: alpha-screen competition
MM1.S cells = assay: Cell viability; type: cell-based
5FW-BPTF = 5FW-BPTF (Homo sapiens, UniProt Q12830); assay: PrOF NMR titration; type: binding; conditions: non-BET bromodomain BPTF
[3] = Stability of DMSO solution over freeze-thaw cycles by ESI-MS; type: physicochemical; conditions: DMSO solution at −20 °C, several freeze-thaw cycles
5FW-BrdT(1) = 5FW-BrdT(1) (Homo sapiens, UniProt Q58F21); assay: PrOF NMR titration; type: binding
Method in brief: as §1

Row | Compound | effect on c-Myc levels (c-Myc) | effect on p21Cip1 levels (p21Cip1) | binding by fluorescence anisotropy (BrdT(1)) | binding behaviour by PrOF NMR (5FW-Brd4(1)) | further results
1 | CCn1c(N)cc(=O)[nH]c1=O [6-amino-1-ethyluracil, reference compound] |  |  |  |  | ligand efficiency (5FW-Brd4(1); from PrOF NMR Kd): 0.39 kcal/mol/non-hydrogen atom
2 | Cc1sc2c(c1C)C(c1ccc(Cl)cc1)=N[C@@H](CC(=O)OC(C)(C)C)c1nnc(C)n1-2 [Compound 2, (+)-JQ1, reference compound] | dose-dependent reduction of c-Myc levels | upregulation of p21Cip1 levels |  |  | 
3 | CCn1c2c(c(=O)[nH]c1=O)C(c1ccc(C)cc1)C1=C(CN(CCc3ccccc3)C1=O)N2 (stereo not drawn) [Compound 3q, 1-Ethyl-7-phenethyl-5-(p-tolyl)-5,7,8,9-tetrahydro-1H-pyrrolo[3',4':5,6]pyrido[2,3-d]pyrimidine-2,4,6(3H)-trione] | decreasing c-Myc expression levels | concomitant increase in p21Cip1 |  |  | 
4 | CCn1c2c(c(=O)[nH]c1=O)C(c1ccc(C)cc1)C1=C(CN(Cc3ccccc3)C1=O)N2 (stereo not drawn) [Compound 3p, 7-Benzyl-1-ethyl-5-(p-tolyl)-5,7,8,9-tetrahydro-1H-pyrrolo[3',4':5,6]pyrido[2,3-d]pyrimidine-2,4,6(3H)-trione] | decreasing c-Myc expression levels | concomitant increase in p21Cip1 |  |  | 
5 | Cc1ccc(C2C3=C(COC3=O)Nc3c2c(=O)n(C)c(=O)n3C)cc1 (stereo not drawn) [Compound 3e, 1,3-Dimethyl-5-(p-tolyl)-5,9-dihydrofuro[3′,4′:5,6]pyrido[2,3-d]pyrimidine-2,4,6(1H,3H,8H)-trione] |  |  | inactive |  | 
6 | CCn1c(=O)[nH]c(=O)c2c(-c3ccc(C)cc3)c3c(nc21)COC3=O [Compound 3n, 1-Ethyl-5-(p-tolyl)furo[3′,4′:5,6]pyrido[2,3-d]pyrimidine-2,4,6(1H,3H,8H)-trione] |  |  | no binding was observed |  | binding by fluorescence anisotropy (Brd4(1) [1]): no binding was observed
7 | CCn1c2c(c(=O)[nH]c1=O)C(c1ccc(C)cc1)C1=C(COC1=O)N2 (stereo not drawn) [Compound 3, 1-Ethyl-5-(p-tolyl)-5,9-dihydrofuro[3′,4′:5,6]pyrido[2,3-d]pyrimidine-2,4,6(1H,3H,8H)-trione] | ineffective in altering c-Myc or p21Cip1 levels | ineffective in altering c-Myc or p21Cip1 levels |  | slow to intermediate exchange | Hill slope (Brd4(1) [2]): −1; growth inhibition activity (MM1.S cells): lacked growth inhibition activity; effect of serum on binding by PrOF NMR (5FW-Brd4(1); presence of serum): did not interfere with the binding; binding by PrOF NMR (5FW-BPTF): does not bind; also recorded: no binding was detected; stability of dihydropyridine moiety [3]: remains stable; binding behaviour by PrOF NMR (5FW-BrdT(1)): slow to intermediate exchange
8 | O=C1COC(=O)C1 [tetronic acid, reference compound] |  |  |  | No binding was observed | 
9 | CCn1c2c(c(=O)[nH]c1=O)C(c1ccc(C)cc1)C1=C(CN(CCc3ccc(OC)cc3)C1=O)N2 (stereo not drawn) [Compound 3r, 1-Ethyl-7-(4-methoxyphenethyl)-5-(p-tolyl)-5,7,8,9-tetrahydro-1H-pyrrolo[3',4':5,6]pyrido[2,3-d]pyrimidine-2,4,6(3H)-trione] | decreasing c-Myc expression levels | concomitant increase in p21Cip1 |  |  | 
10 | Cc1ccc(C2C3=C(COC3=O)Nc3c2c(=O)[nH]c(=O)n3CC(F)(F)F)cc1 (stereo not drawn) [Compound 3j, 5-(p-Tolyl)-1-(2,2,2-trifluoroethyl)-5,9-dihydrofuro[3′,4′:5,6]pyrido[2,3-d]pyrimidine-2,4,6(1H,3H,8H)-trione] | ineffective in altering c-Myc or p21Cip1 levels | ineffective in altering c-Myc or p21Cip1 levels |  | slow to intermediate exchange | IC50 (Brd4(1) [2]): 4.6 µM; Hill slope (Brd4(1) [2]): −1.6; growth inhibition activity (MM1.S cells): lacked growth inhibition activity
11 | CCn1c2c(c(=O)n(C)c1=O)C(c1ccc(C)cc1)C1=C(COC1=O)N2 (stereo not drawn) [Compound 3m, 1-Ethyl-3-methyl-5-(p-tolyl)-5,9-dihydrofuro[3′,4′:5,6]pyrido[2,3-d]pyrimidine-2,4,6(1H,3H,8H)-trione] |  |  | inactive |  | 
12 | COc1ccc(C2C3=C(COC3=O)Nc3c2c(=O)n(C)c(=O)n3C)cc1 (stereo not drawn) [Compound 3f, 5-(4-Methoxyphenyl)-1,3-dimethyl-5,9-dihydrofuro[3′,4′:5,6]pyrido[2,3-d]pyrimidine-2,4,6(1H,3H,8H)-trione] |  |  | inactive |  | 
13 | CCn1c2c(c(=O)[nH]c1=O)C(c1ccc(C)cc1)C1=C(CN(CCc3ccc(O)cc3)C1=O)N2 (stereo not drawn) [Compound 3s, 1-Ethyl-7-(4-hydroxyphenethyl)-5-(p-tolyl)-5,7,8,9-tetrahydro-1H-pyrrolo[3',4':5,6]pyrido[2,3-d]pyrimidine-2,4,6(3H)-trione] | decreasing c-Myc expression levels | concomitant increase in p21Cip1 |  | slow exchange | 
